Measured values of several laboratories.
Protocols differ between the studies behind these lines.
Observed: ABTS scavenging

Structure (SMILES) | method | IC50
O=C(O)c1cc(O)c(O)c(O)c1 | absorbance | 8.19 µM
COc1ccc(-c2nc3cc(F)ccc3[nH]2)cc1OCc1ccccc1 | absorbance | 1.72 µM
O=c1oc2c(O)c(O)cc3c(=O)oc4c(O)c(O)cc1c4c23 | absorbance | 5.76 µM
O=C1O[C@H]([C@@H](O)CO)C(O)=C1O | – | 1.4 µg/mL
O=C(Cc1c[nH]c2ccccc12)Nc1ccc(Br)cc1 | – | 0.58 µM
O=c1c(O[C@@H]2O[C@H](CO)[C@@H](O)[C@H](O)[C@H]2O)c(-c2ccc(O)c(O)c2)oc2cc(O)cc(O)c12 | absorbance | 6.51 µM
COc1ccc(-c2nc3ccccc3[nH]2)cc1OCc1ccccc1 | absorbance | 1.76 µM
Cc1cc(C(C)(C)C)c(O)c(C(C)(C)C)c1 | – | 6.99 µg/mL
O=C(Cc1c[nH]c2ccccc12)Nc1cccc(I)c1 | – | 1.15 µM
Fc1ccc2[nH]c(-c3ccccc3OCc3ccccc3)nc2c1 | absorbance | 1.77 µM
O=c1c(O[C@@H]2O[C@H](CO)[C@@H](O)[C@H](O)[C@H]2O)c(-c2ccc(O)cc2)oc2cc(O[C@@H]3O[C@H](CO)[C@@H](O)[C@H](O)[C@H]3O)cc(O)c12 | absorbance | 30.6 µM
O=C(Cc1c[nH]c2ccccc12)Nc1ccc(Cl)cc1 | – | 0.46 µM
COc1ccc(-c2nc3cc(C)c(C)cc3[nH]2)cc1OCc1ccccc1 | absorbance | 1.83 µM
CCOC(=O)c1cc(O)c(O)c(O)c1 | absorbance | 17.7 µM
Cc1ccc(NC(=O)Cc2c[nH]c3ccccc23)cc1C | – | 1.58 µM
